Measurements from PMC6068850 (World Journal of Hepatology, 2018).
In brackets after ≈: the same amount, converted by molar mass.

Assays:
[1] = Aqueous solubility; assay type: physicochemical; conditions: aqueous (water)
[2] = In vitro stability in HCl buffer; assay type: physicochemical; conditions: 0.05 mol/L HCl, 37 °C, till 3 h, HPLC
Procedure, shortened: (§1)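 5 mL aliquots were replaced with fresh buffer at 0, 15, 30, 45, 60 min, then every 30 min to 3 h (HCl) or 6 h (phosphate). Analysed by reverse-phase C18 HPLC against 10-100 μg/mL calibration curves; triplicate.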

[3] = In vitro stability in phosphate buffer; assay type: physicochemical; conditions: 0.05 mol/L phosphate buffer, 37 °C, till 6 h, HPLC
Procedure, shortened: as §1

[4] = In vitro release in rat stomach homogenates; assay type: in vitro ADME; conditions: till 3 h
Procedure, shortened: (§2)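 Incubations in rat stomach homogenate ran up to 3 h; those in intestinal homogenate ran up to 6 h. Intact prodrug and released INH were quantified simultaneously by validated reverse-phase C18 HPLC using prodrug-specific mobile phases at 1 mL/min with UV detection. Percent hydrolysed and INH released came from calibration curves. Rate constants, half-lives and kinetic order were calculated; samples were run in triplicate.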

[5] = In vitro release kinetics in rat intestinal homogenates; assay type: in vitro ADME; conditions: for % Prodrug hydrolysed / K ± SD (hydrolysis rate constant): rat intestinal homogenates; for % Prodrug hydrolysed: over 6 h; for K ± SD (hydrolysis rate constant): first-order kinetics, average of three readings; for half-life: rat, intestinal homogenates
Procedure, shortened: as §2

[6] = test system: superoxide dismutase (SOD); assay: Liver superoxide dismutase activity, hepatoprotective study; assay type: in vivo, Wistar rats; conditions: 21 d oral; for Level of SOD re-established: dose equimolar to INH 150 mg/kg/day
[7] = test system: glutathione peroxidase (GSHPx); assay: Liver glutathione peroxidase, hepatoprotective study; assay type: in vivo, Wistar rats; conditions: 21 d oral; for Level of GSHPx re-established: dose equimolar to INH 150 mg/kg/day
[8] = test system: malondialdehyde (MDA); assay: Assay of lipid peroxidation products in liver; assay type: in vivo, Wistar rats; conditions: 21 d oral, treated groups vs INH-treated group
Procedure, shortened: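 Hepatic lipid peroxidation was measured as thiobarbituric-acid-reactive MDA (Ohkawa method). 1,1,3,3-tetraethoxypropane was the standard, and results were expressed as micromoles per gram of tissue. Livers came from male Wistar rats (6/group) given oral suspensions in 1% sodium CMC for 21 d, INH 150 mg/kg/day, test compounds equimolar. Mean ± SEM; one-way ANOVA/Dunnett versus the INH group.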

[9] = test system: rat liver; assay: Histopathological analysis of rat liver; assay type: in vivo, Wistar rats; conditions: H&E-stained liver sections, 21 d oral
Procedure, shortened: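 Male Wistar rats (180-200 g), acclimatized 1 wk at 24 ± 1 °C, 45%-55% humidity, 12:12 h light/dark; 8 groups of 6. Oral dosing for 21 d as a suspension in 1% sodium CMC, with doses equimolar to the parent drug. On day 22, rats were fasted overnight, bled and sacrificed. Liver was washed in ice-cold saline, fixed in 10% formalin, sectioned, H&E-stained and photographed under light microscopy.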

[10] = test system: Wistar rats; assay: Evaluation of hepatoprotective potential; assay type: in vivo; conditions: male Wistar rats, 21 d oral
Procedure, shortened: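 Male Wistar rats (180-200 g), acclimatized 1 wk, randomized into 8 groups of 6. Oral suspensions in 1% sodium CMC for 21 d: INH 150 mg/kg/day, prodrugs and physical mixtures equimolar to INH, saline control. On day 22, rats were fasted overnight, bled retrobulbarly and sacrificed. Endpoints: serum ALT/AST, TG, cholesterol; liver SOD, GSHPx, MDA; blinded H&E histology.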

[11] = test system: alanine aminotransferase (ALT); assay: Estimation of serum alanine aminotransferase; assay type: in vivo, Wistar rats; conditions: 21 d oral, mean ± SEM
Procedure, shortened: (§3)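 Serum aminotransferases were measured colorimetrically with commercial kits (Reitman–Frankel method). Male Wistar rats (6/group) were dosed orally for 21 d in 1% sodium CMC, INH 150 mg/kg/day, test compounds equimolar. Blood was drawn retrobulbarly after an overnight fast on day 22. Mean ± SEM; one-way ANOVA with Dunnett's test versus the INH group.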

[12] = test system: aspartate aminotransferase (AST); assay: Estimation of serum aspartate aminotransferase; assay type: in vivo, Wistar rats; conditions: 21 d oral, mean ± SEM
Procedure, shortened: as §3

[13] = In vivo release studies after oral administration of NI; set-up: species or system Wistar rats
Procedure, shortened: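 Male Wistar rats were fasted 24 h and housed individually in metabolic cages. They received an oral suspension of test compound in 1.0 mL saline, 309 mg/kg (equimolar to INH). EDTA blood was collected at 0 min, every 15 min for 1 h, every 2 h to 10 h, and at 24 h. Samples were spun 5000 rpm at 0-5 °C, methanol-precipitated and analysed by HPLC. Urine and faeces were pooled over 24 h.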

| SMILES | solubility [1] | Stability in HCl buffer, pH 1.2 [2] | Stability in phosphate buffer, pH 7.4 [3] | Release of INH in stomach homogenates [4] | % Prodrug hydrolysed [5] | K ± SD (hydrolysis rate constant) [5] | half-life [5] | Level of SOD re-established [6] | Level of GSHPx re-established [7] | Effect on MDA level (in words) [8] | Liver histopathology findings [9] | Hepatoprotective potential assessment (overall) [10] | ALT level [11] | AST level [12] | also measured |
| --- | --- | --- | --- | --- | --- | --- | --- | --- | --- | --- | --- | --- | --- | --- | --- |
| CC(S)C(=O)NCC(=O)NNC(=O)c1ccncc1 (stereo not shown) [MGI, 2-Mercapto-N-{2-oxo-2-[N’-(pyridine-4-carbonyl)-hydrazino]-ethyl}-propionamide] | 94 mg/mL (≈ 333 mM) | Stable | Stable | Negligible | 70.11% | 0.0033 min⁻¹ | 3.62 h | 71.98% | 91.83% | better compared to that achieved with MI | minimal inflammation, with minimal portal triaditis and mild dilation of blood sinusoids | moderate effects |  |  |  |
| NNC(=O)c1ccncc1 [INH, isoniazid, reference compound] | 135 mg/mL (≈ 984 mM) |  |  |  |  |  |  |  |  | significantly higher | all these pathological changes were noticed |  | 144 ± 7.70 U/L | 148 ± 7.60 U/L | Effect on level of SOD (in words) [6]: significantly lower; Effect on level of GSHPx (in words) [7]: significantly lower |
| CSCCC(N)C(=O)NNC(=O)c1ccncc1 (stereo not shown) [MI, Isonicotinic acid N’-(2-amino-4-methylsulfanyl-butyryl)-hydrazide] | 114 mg/mL (≈ 425 mM) | Stable | Stable | Negligible | 86.55% | 0.0051 min⁻¹ | 3.02 h | 88.69% | 93.87% |  | minimal inflammation, with minimal portal triaditis and mild dilation of blood sinusoids | moderate effects |  |  |  |
| CC(=O)NC(CS)C(=O)NNC(=O)c1ccncc1 (stereo not shown) [NI, N-{1-mercaptomethyl-2-oxo-2-[N’-(pyridine-4-carbonyl)-hydrazino]-ethyl}-acetamide] | 104 mg/mL (≈ 368 mM) | Stable | Stable | Negligible | 94.93% | 0.0034 min⁻¹ | 3.89 h | 93.39% | 100% | better compared to that achieved with MI | reversal of such pathology, with no evidence of necrosis, inflammation or fibrosis | noteworthy effects | 48 ± 4.50 U/L | 46 ± 7.30 U/L | INH in urine and faeces samples ([13]; 24 h pooled samples): without any presence; Intact NI in urine and faeces samples ([13]; 24 h pooled samples): not observed; Time at which intact NI completely disappeared from blood ([13]; Wistar rats, blood): 7.5 to 9 h; Time from which concentration of intact NI in blood started declining ([13]; Wistar rats, blood): 5.5 to 6.5 h; Time of appearance of intact NI in blood ([13]; Wistar rats, blood): 2 to 2.5 h |
